Measurements published in ChEMBL document CHEMBL1126276, “Synthesis and antimalarial properties of 1-imino derivatives of 7-chloro-3-substituted-3,4-dihydro-1,9(2H,10H)-acridinediones and related structures” (J Med Chem, 1992).
“And” between values parts separate entries of the source, which are not always exact repeats. Equal values may be shown once.

Assays:
Format in all cases: functional
[1] = tested on: Plasmodium berghei; experiment: (§1) Antimalarial activity in Plasmodium berghei infected mice (Mus musculus) after 40 mg/kg subcutaneous dose
How it was run: (§2)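 […] in mice infected with a normal drug-sensitive P. berghei strain. Compound dissolved or suspended in sesame or peanut oil, given as a single subcutaneous dose 72 h postinfection.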

[2] = tested on: Plasmodium berghei; experiment: (§3) Antimalarial activity in Plasmodium berghei infected mice (Mus musculus) after 80 mg/kg subcutaneous dose; how it was run: as §2
[3] = tested on: Plasmodium berghei; experiment: Antimalarial activity in Plasmodium berghei infected mice (Mus musculus) after 160 mg/kg subcutaneous dose; how it was run: as §2
[4] = tested on: Plasmodium berghei; experiment: as §3; remark: listed apart in the source
How it was run: (§4)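 Normal drug-sensitive P. berghei strain in mice. Compound dissolved or suspended in sesame or peanut oil, given parenterally as a single subcutaneous dose 72 h postinfection.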

[5] = tested on: Plasmodium berghei; experiment: Antimalarial activity in Plasmodium berghei infected mice (Mus musculus) after 20 mg/kg subcutaneous dose; how it was run: as §2
[6] = tested on: Plasmodium berghei; experiment: Antimalarial activity in Plasmodium berghei infected mice (Mus musculus) after subcutaneous 320 mg/kg dose; how it was run: as §4
[7] = tested on: Plasmodium berghei; experiment: Antimalarial activity in Plasmodium berghei infected mice (Mus musculus) after subcutaneous 640 mg/kg dose; how it was run: as §4
[8] = tested on: Plasmodium berghei; experiment: Antimalarial activity in Plasmodium berghei infected mice (Mus musculus) after subcutaneous 160 mg/kg dose; how it was run: as §4
[9] = tested on: Plasmodium berghei; experiment: Antimalarial activity Plasmodium berghei infected mice (Mus musculus) after 640 mg/kg subcutaneous dose; how it was run: as §2
[10] = tested on: Plasmodium berghei; experiment: as §1; how it was run: as §4; remark: listed apart in the source

SMILES	Delta mean survival time [1]	Delta mean survival time [2]	Delta mean survival time [3]	No. of cured mice [4]	Delta mean survival time [5]	No. of cured mice [6]	No. of cured mice [7]	No. of cured mice [8]	Delta mean survival time [9]	No. of cured mice [10]	Delta mean survival time ([9]; 640 mg/kg)	Delta mean survival time ([1]; 40 mg/kg)	Delta mean survival time ([2]; 80 mg/kg)	Delta mean survival time ([5]; 20 mg/kg)	No. of cured mice ([10]; 40 mg/kg)
O=c1c2c(n(O)c3ccc(Cl)cc13)CC(c1ccc(Cl)c(Cl)c1)C/C2=N\CCCN(CCO)CCO (stereo not given)	5.6	7.9	10.6	1	1.2	5	5	4	–	–	–	–	–	–	–
CCN(CC)CCCCCCC/N=C1\CC(c2ccc(C(F)(F)F)cc2)Cc2nc3ccc(Cl)cc3c(O)c21 (stereo not given)	9.6	–	23.1	–	–	–	3	3	0.1	4	–	–	–	–	–
CC1C(=O)c2c(nc3ccc(Cl)cc3c2O)CC1c1ccc(Cl)c(Cl)c1 (stereo not given)	10.8	–	–	5	8.2	5	5	5	–	3	–	–	–	–	–
CCN(CC)CC/N=C1\CC(c2ccc(C(F)(F)F)cc2)Cc2nc3ccc(Cl)cc3c(O)c21 (stereo not given)	17.6	–	–	–	–	–	5	5	–	3	–	–	–	–	–
CN(C)CCC/N=C1\CC(c2ccc(C3CCCCC3)cc2)Cc2nc3ccc(Cl)cc3c(O)c21 (stereo not given)	7	7.2	10.3	–	2.8	5	3	2	9.6	–	–	–	–	–	–
CCN(CC/N=C1\CC(c2ccc(Cl)c(Cl)c2)Cc2c1c(=O)c1cc(Cl)ccc1n2O)CC(C)(C)O (stereo not given)	8.2	8	–	4	6.3	5	–	5	–	–	–	–	–	–	–
CN(C)CCC/N=C1\CC(c2ccc(C(F)(F)F)cc2)Cc2nc3ccc(Br)cc3c(O)c21 (stereo not given)	9.3	–	–	5	6	5	2	5	25.7	1	–	–	–	–	–
C=CCn1c2c(c(=O)c3cc(Cl)ccc31)C(=O)CC(c1ccc(C(F)(F)F)cc1)C2 (stereo not given)	8.5	–	12.6	–	–	–	4	–	15	1	–	–	–	–	–
CCCCNC(CC)C/N=C1\CC(c2cccc(C(F)(F)F)c2)Cc2c1c(=O)c1cc(Cl)ccc1n2O (stereo not given)	6.8	10.9	–	1	5.6	5	5	5	–	–	–	–	–	–	–
CCCC/N=C1\CC(c2ccc(C(F)(F)F)cc2)Cc2c1c(=O)c1cc(Cl)ccc1n2O (stereo not given)	8.5	10.2	–	3	5.3	5	5	5	–	1	–	–	–	–	–
CN(C)CCC/N=C1\CC(c2ccccc2C(F)(F)F)Cc2c1c(=O)c1cc(Cl)ccc1n2O (stereo not given)	5.8	7.5	8	1	–	5	5	4	–	–	–	–	–	–	–
C=CCNCC/N=C1\CC(c2cccc(C(F)(F)F)c2)Cc2c1c(=O)c1cc(Cl)ccc1n2O (stereo not given)	5.9	9.4	–	1	3	5	5	5	–	2	–	–	–	–	–
CCN(CC)CCC/N=C1\CC(c2ccc(Cl)c(Cl)c2)Cc2c1c(=O)c1cc(Cl)ccc1n2O (stereo not given)	3.5	11.7	12.7	2	5.8	5	5	4	–	–	–	–	–	–	–
O=C1CC(c2ccc(F)cc2)Cc2c1c(=O)c1cc(Cl)ccc1n2O (stereo not given)	19.4	9.8	8.8	4	5	5	5	4	–	2	–	–	–	–	–
CCN(CCO)CCC/N=C1\CC(c2ccc(Cl)c(Cl)c2)Cc2c1c(=O)c1cc(Cl)ccc1n2O (stereo not given)	8.6	9.6	10.1	1	–	5	5	3	–	–	–	–	–	–	–
CC(C/N=C1\CC(c2cccc(C(F)(F)F)c2)Cc2c1c(=O)c1cc(Cl)ccc1n2O)N(C)C (stereo not given)	11.9	9.2	8.6	–	4	5	5	2	–	1	–	–	–	–	–
CN(C)CCC/N=C1\CC(c2cccc(C(F)(F)F)c2)Cc2nc3ccc(Cl)cc3c(O)c21 (stereo not given)	6.6	14.6	–	1	–	5	5	5	–	–	–	–	–	–	–
CC1C(=O)c2c(nc3ccc(Cl)cc3c2O)CC1c1ccc(C(F)(F)F)cc1 (stereo not given)	5.7	7.5	12.8	–	3.9	5	4	2	8.8	–	–	–	–	–	–
CC(C/N=C1\CC(c2ccc(C(F)(F)F)cc2)Cc2nc3ccc(Cl)cc3c(O)c21)N(C)C (stereo not given)	–	–	–	–	–	–	5	5	–	5	–	–	–	–	–
CN(C)CCC/N=C1\CC(c2ccc(Cl)c(Cl)c2)Cc2nc3ccc(Cl)cc3c(O)c21 (stereo not given)	9.8	11.8	–	4	9.2	5	5	5	–	3	–	–	–	–	–
CCN(CC)CCCC(C)/N=C1\CC(c2ccc(Cl)c(Cl)c2)Cc2c1c(=O)c1cc(Cl)ccc1n2O (stereo not given)	6.1	9.6	–	1	–	5	5	5	–	1	–	–	–	–	–
CCCCN(CCCC)CC/N=C1\CC(c2cccc(C(F)(F)F)c2)Cc2c1c(=O)c1cc(Cl)ccc1n2O (stereo not given)	9.6	7	11.6	–	5.4	5	5	3	–	1	–	–	–	–	–
CN(C)CCC/N=C1\CC(c2ccc(Cl)c(Cl)c2)Cc2c1c(=O)c1cc(Cl)ccc1n2O (stereo not given)	12.7	17.2	–	3	7.1	5	5	5	–	3	–	–	–	–	–
CN(C)CCC/N=C1\CC(c2ccc(Cl)c(C(F)(F)F)c2)Cc2nc3ccc(Cl)cc3c(O)c21 (stereo not given)	8.7	–	–	5	7.5	5	5	5	–	4	–	–	–	–	–
NCC/N=C1\CC(c2ccc(Cl)cc2Cl)Cc2nc3ccc(Cl)cc3c(O)c21 (stereo not given)	–	–	–	–	–	–	5	5	–	5	–	–	–	–	–
CCCCNCCC/N=C1\CC(c2ccc(Cl)c(Cl)c2)Cc2c1c(=O)c1cc(Cl)ccc1n2O (stereo not given)	9.4	9.1	10.6	1	4.4	5	5	4	–	–	–	–	–	–	–
CN(C)CCC/N=C1/c2c([nH]c3ccc(Cl)cc3c2=O)CC(c2ccc(Cl)c(Cl)c2)C1c1ccccc1 (stereo not given)	7.7	14.2	12.2	1	3.1	5	5	2	–	–	–	–	–	–	–
O=C1CC(c2ccc(C(F)(F)F)cc2)Cc2c1c(=O)c1c(Cl)c(Cl)ccc1n2O (stereo not given)	7	7.8	7	–	4.5	3	2	2	–	–	9.8 and 7	–	–	–	–
CC1C(=O)c2c(n(O)c3ccc(Cl)cc3c2=O)CC1c1ccc(C(F)(F)F)cc1 (stereo not given)	7.8	14.1	–	2	5.2	5	5	5	–	–	–	–	–	–	–
CC1/C(=N\CCCN(C)C)c2c(nc3ccc(Cl)cc3c2O)CC1c1ccc(Cl)c(Cl)c1 (trans isomer)	–	–	–	4	–	5	–	5	–	–	–	7.2	15	5.3	1
